This passage reports inhibition and IC50 results from ChEMBL document CHEMBL2034909, “Inhibition of thioredoxin reductase by a novel series of bis-1,2-benzisoselenazol-3(2H)-ones: Organoselenium compounds for cancer therapy” (Bioorg Med Chem, 2012).

Experiment [1] has as its target T1, Thioredoxin reductase 1, cytoplasmic (Rattus norvegicus) (UniProt O89049).
T1 sequence (whole entry): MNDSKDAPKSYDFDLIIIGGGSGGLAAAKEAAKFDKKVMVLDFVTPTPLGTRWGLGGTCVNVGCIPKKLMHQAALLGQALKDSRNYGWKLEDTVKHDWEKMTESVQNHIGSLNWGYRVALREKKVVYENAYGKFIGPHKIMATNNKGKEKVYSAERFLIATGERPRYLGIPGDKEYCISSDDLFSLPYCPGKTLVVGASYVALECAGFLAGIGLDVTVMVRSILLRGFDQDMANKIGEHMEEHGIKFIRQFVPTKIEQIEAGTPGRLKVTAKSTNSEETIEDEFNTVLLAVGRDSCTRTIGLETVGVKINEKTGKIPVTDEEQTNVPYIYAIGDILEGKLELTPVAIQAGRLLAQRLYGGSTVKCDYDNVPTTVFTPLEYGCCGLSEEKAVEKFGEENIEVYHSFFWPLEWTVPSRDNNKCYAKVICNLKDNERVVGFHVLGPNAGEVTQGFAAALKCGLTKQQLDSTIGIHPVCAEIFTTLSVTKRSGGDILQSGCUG
Nature of the experiment: (§1) Inhibition of TrxR1 in rat liver homogenate preincubated for 5 mins measured by DNTB assay. The class given is tissue-based. In a few lines: (§2)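 Rat liver TrxR (purified, 10 μg) in 100 mM potassium phosphate, 2 mM EDTA, pH 7.4 with NADPH, pre-incubated 5 min with inhibitor (DMSO control) at room temperature. DTNB was then added and A412 increase followed over the first 120 s. IC50 given as mean ± SD of triplicate experiments.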

In experiment [2] the target is T2, Thioredoxin reductase 1, cytoplasmic (Rattus norvegicus, UniProt O89049).
T2 sequence (O89049 whole entry): T1 sequence (whole entry)
The description is as §1. The class given is tissue-based. The essentials:
as §2

The subject of experiment [3] is MIA PaCa-2. Nature of the experiment: Growth inhibition of human MIAPaCa2 cells after 48 hrs by MTT assay. The class given is functional, cell-based. Particulars: MIA PaCa-2, 48 h. In a few lines: (§3)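 Exponentially growing cells were seeded at 4000–5000 per well. LoVo was grown in RPMI 1640 and MIA PaCa-2 and U87 MG in DMEM, each with 10% FBS and penicillin/streptomycin at 37 °C under 5% CO2. Compounds in DMSO (0–50 μM) were added for 48 h, and growth was read by MTT.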

A short description of experiment [4]: Growth inhibition of human U87MG cells after 48 hrs by MTT assay. Format: functional, cell-based, U-87MG ATCC. Particulars: U-87 MG. In a few lines:
as §3
(Tetrazolium assays rely on reduction of a dye to a coloured formazan, in cell work by metabolically active cells.)

The subject of experiment [5] is LoVo. Put plainly: Growth inhibition of human LoVo cells after 48 hrs by MTT assay. The class given is functional, cell-based. The essentials: as §3
For experiment [6], the target named is Thioredoxin reductase (Homo sapiens, UniProt Q16881+Q9NNW7+Q86VQ6). Put plainly: Inhibition of TrxR in human U87MG cells after 12 hrs by insulin-reducing method. Format: cell-based. Particulars: U-87MG ATCC. In a few lines:
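U87 MG cells were treated with graded compound concentrations for 12 h, with 1% DMSO as control. Reactions were quenched with guanidine-HCl/DTNB and read at A412. The Trx-free blank was subtracted.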

`Cc1ccc2[se]n(CCCn3[se]c4ccc(C)cc4c3=O)c(=O)c2c1`: the inhibition entry in experiment [1] is “Dose-dependent effect”. Inhibition in experiment [2] was half-maximal at 1.16 µM (IC50).

For `Cc1ccc2[se]n(CCCCCn3[se]c4ccc(C)cc4c3=O)c(=O)c2c1`, the inhibition result in experiment [1] is “Dose-dependent effect”. The IC50 (in general, the concentration needed to halve the response being measured) in experiment [2] stood at 3.16 µM; in experiment [3], 6.71 µM; in experiment [4], 12.2 µM; in experiment [5] it was 16.6 µM.

As to `O=c1c2cc(F)ccc2[se]n1CCCn1[se]c2ccc(F)cc2c1=O`, the inhibition result in experiment [1] was “Dose-dependent effect”. For the same molecule, the 50% inhibitory concentration (IC50) in experiment [2] was 0.86 µM.

Regarding `O=c1c2cc(Br)ccc2[se]n1CCCCCn1[se]c2ccc(Br)cc2c1=O`, the inhibition entry in experiment [1] was “Dose-dependent effect”. This molecule registered an IC50 in experiment [2] of 1.59 µM.

`O=c1c2cc([N+](=O)[O-])ccc2[se]n1CCn1[se]c2ccc([N+](=O)[O-])cc2c1=O`: the inhibition result in experiment [1] and in experiment [6] was “Dose-dependent effect” in each case. Moreover, the results for the concentration for half-maximal inhibition (IC50) in experiment [2], in experiment [3] and in experiment [4] were 0.57 µM, over 50 µM and over 50 µM, respectively.

`O=c1c2ccc(F)cc2[se]n1CCn1[se]c2cc(F)ccc2c1=O`: the inhibition result in experiment [1] was “Dose-dependent effect”. Besides, the half-inhibitory concentration (IC50) in experiment [2] came to 0.82 µM; in experiment [3] it was 8.47 µM; in experiment [4], 12.6 µM.

In the case of `Cc1ccc2[se]n(C3CCC(n4[se]c5ccc(C)cc5c4=O)CC3)c(=O)c2c1` (stereo unspecified), the inhibition result in experiment [1] was “Dose-dependent effect”. Further, in experiment [2], the 50% inhibitory concentration (IC50) is over 50 µM.

For `O=c1c2cc(F)ccc2[se]n1CCCCn1[se]c2ccc(F)cc2c1=O`, the inhibition entry in experiment [1] is “Dose-dependent effect”. In experiment [2], half-maximal inhibition (IC50) required 1.64 µM.

With `O=c1c2ccc(Cl)cc2[se]n1CCCCCn1[se]c2cc(Cl)ccc2c1=O`, the inhibition entry in experiment [1] was “Dose-dependent effect”. Moreover, the half-maximal inhibitory concentration (IC50) in experiment [2] came out at 4.54 µM.

`O=c1c2cc(Br)ccc2[se]n1CCn1[se]c2ccc(Br)cc2c1=O`: the inhibition result in experiment [1] and in experiment [6] was “Dose-dependent effect” throughout. In addition, the IC50 in experiment [2] was 1.58 µM; in experiment [3] it was over 50 µM; in experiment [4] it was over 50 µM.

For `O=c1c2ccccc2[se]n1CCCCCCCCn1[se]c2ccccc2c1=O`, in experiment [1], the inhibition result is “Dose-dependent effect”. The concentration for half-maximal inhibition (IC50) in experiment [2] stood at 4.49 µM.

With `O=c1c2ccccc2[se]n1CCCCCCCn1[se]c2ccccc2c1=O`, the inhibition entry in experiment [1] is “Dose-dependent effect”. The concentration for half-maximal inhibition (IC50) in experiment [2] was 5.85 µM.

On to `O=c1c2cc(O)ccc2[se]n1CCn1[se]c2ccc(O)cc2c1=O`, for which, in experiment [1], the inhibition result was “Dose-dependent effect”. Moreover, the IC50 was found to be 0.32 µM in experiment [2], 5.3 µM in experiment [3], 6.6 µM in experiment [4] and 6.53 µM in experiment [5].

`Cc1ccc2[se]n(CCCCn3[se]c4ccc(C)cc4c3=O)c(=O)c2c1`: in experiment [1], the inhibition entry is “Dose-dependent effect”. Inhibition in experiment [2] was half-maximal at 2.38 µM (IC50).

For the molecule `O=c1c2cc(Cl)ccc2[se]n1CCCCCn1[se]c2ccc(Cl)cc2c1=O`, the inhibition result in experiment [1] is “Dose-dependent effect”. In addition, 1.8 µM corresponded to half-maximal inhibition in experiment [2] (IC50).

On to `O=c1c2ccccc2[se]n1CCCn1[se]c2ccccc2c1=O`, for which the inhibition entry in experiment [1] was “Dose-dependent effect”. For the same molecule, the IC50 in experiment [2] was determined as 0.78 µM.

In the case of `O=c1c2ccc(Cl)cc2[se]n1CCn1[se]c2cc(Cl)ccc2c1=O`, the inhibition result in experiment [1] was “Dose-dependent effect”. Further, the half-maximal inhibitory concentration (IC50) in experiment [2] is 2.87 µM; in experiment [3] it was over 50 µM; in experiment [4], over 50 µM.

On to `O=c1c2cc(Cl)ccc2[se]n1CCn1[se]c2ccc(Cl)cc2c1=O`, for which the inhibition entry in experiment [1] was “Dose-dependent effect”. In addition, the figures for the concentration for half-maximal inhibition (IC50) in experiment [2], in experiment [3] and in experiment [4] were 1.31 µM, over 50 µM and over 50 µM, respectively.

On to `O=c1c2ccccc2on1CCn1oc2ccccc2c1=O`, for which, in experiment [1], the inhibition result is “Dose-dependent effect”. In experiment [2], this molecule registered an IC50 of over 100 µM.

As to `O=c1c2ccccc2[se]n1-c1ccc(-n2[se]c3ccccc3c2=O)cc1`, the inhibition entry in experiment [1] was “Dose-dependent effect”. For the same molecule, the half-maximal inhibitory concentration (IC50) is 34.3 µM in experiment [2], over 50 µM in experiment [3] and over 50 µM in experiment [4].

For `Cc1ccc2[se]n(CCn3[se]c4ccc(C)cc4c3=O)c(=O)c2c1`, the inhibition result in experiment [1] and in experiment [6] was “Dose-dependent effect” in each case. Further, the concentration for half-maximal inhibition (IC50) came to 1.26 µM in experiment [2], 5.94 µM in experiment [3], 17.8 µM in experiment [4] and 6.12 µM in experiment [5].

As for `O=c1c2ccccc2[se]n1Cc1ccc(-n2[se]c3ccccc3c2=O)cc1`, in experiment [1], the inhibition result is “Dose-dependent effect”. The IC50 in experiment [2] is 47.7 µM; in experiment [3], over 50 µM; in experiment [5], over 50 µM.

In the case of `O=c1c2ccccc2[se]n1C1CCCCC1n1[se]c2ccccc2c1=O` (stereo unspecified), the inhibition entry in experiment [1] was “Dose-dependent effect”. Besides, the IC50 in experiment [2] is 12.8 µM; in experiment [3], 11.5 µM; in experiment [4] it was over 50 µM; in experiment [5] it was 17.2 µM.

`CC(=O)Oc1ccc2[se]n(CCn3[se]c4ccc(OC(C)=O)cc4c3=O)c(=O)c2c1`: the inhibition entry in experiment [1] is “Dose-dependent effect”. Further, the IC50 amounted to 22.6 µM in experiment [2], 10.2 µM in experiment [3] and 20.8 µM in experiment [4].

As for `O=c1c2ccccc2[se]n1CCCCCn1[se]c2ccccc2c1=O`, the inhibition entry in experiment [1] was “Dose-dependent effect”. Moreover, the IC50 in experiment [2] worked out at 1.95 µM; in experiment [3], 3.27 µM; in experiment [4] it was 6.05 µM; in experiment [5] it was 5.5 µM.

Consider `O=c1c2ccc(F)cc2[se]n1CCCCCn1[se]c2cc(F)ccc2c1=O`, for which, in experiment [1], the inhibition entry was “Dose-dependent effect”. The molecule further had an IC50 in experiment [2] of 2.91 µM.

For `O=c1c2cc(F)ccc2[se]n1CCCCCn1[se]c2ccc(F)cc2c1=O`, the inhibition entry in experiment [1] is “Dose-dependent effect”. Further, in experiment [2], half-maximal inhibition (IC50) required 3.87 µM.

Take `O=c1c2cc(F)ccc2[se]n1CCn1[se]c2ccc(F)cc2c1=O`: the inhibition entry in experiment [1] is “Dose-dependent effect”. Further, the IC50 in experiment [2] turned out to be 0.28 µM; in experiment [3], 3.07 µM; in experiment [4], 6.95 µM; in experiment [5], 4.55 µM.

As for `O=c1c2ccccc2[se]n1CCCCn1[se]c2ccccc2c1=O`, in experiment [1], the inhibition entry is “Dose-dependent effect”. The molecule also gave a half-inhibitory concentration (IC50) in experiment [2] of 1.03 µM.

Turning to `O=c1c2ccccc2[se]n1CCCCCCn1[se]c2ccccc2c1=O`, the inhibition entry in experiment [1] was “Dose-dependent effect”. The half-inhibitory concentration (IC50) in experiment [2] worked out at 1.66 µM.

Take `Cc1ccc2[se]n(CCCCCCn3[se]c4ccc(C)cc4c3=O)c(=O)c2c1`: the inhibition result in experiment [1] is “Dose-dependent effect”. The molecule further came in with a 50% inhibitory concentration (IC50) in experiment [2] of 4.91 µM.

`O=c1c2ccccc2sn1CCn1sc2ccccc2c1=O`: the inhibition result in experiment [1] was “Dose-dependent effect”. The molecule further registered an IC50 in experiment [2] of 48.1 µM.
